Among all 51,000 compounds or so, about 150 (0.29%) were called active. The sample holds actives, similar compounds and a random draw of the others, so the mix is not that of the screen. A number with no mark means an inactive call.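 How the source made its calls: active means both repeat wells score below -2 in polarization z-score versus plate sample wells, excluding overly bright wells; inactive means the rest.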
tested on: LANA (ORF73) N-terminal peptide binding to nucleosomes, Human herpesvirus 8; assay: inhibitors of KSHV LANA-nucleosome binding, primary screen, biochemical, fluorescence polarization, FITC-LANA1-23, chicken nucleosomes (AID 720717); settings: FITC-LANA1-23 / chicken nucleosome fluorescence polarization; active compounds read low
Method in brief: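 test system = FITC-LANA peptide and chicken nucleosomes | amount = 240 nM purified chicken nucleosomes (480 nM peptide binding sites), final | reagent = 50 nM FITC-LANA1-23 probe | medium = TEN-BT buffer, pH 7.5 | doses = single compound addition by pin transfer, 100 nL per well | timing = 10–45 min, room temperature | detection = fluorescence polarization | repeats = duplicate plates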

SMILES	z-score
CN(Cc1ccccc1)c1ncnc2c1nc1n2CCCCC1	-0.37
CCN1C(=O)C2C(c3cccs3)NC(C)(C(=O)OC)C2C1=O (configuration not stated)	-0.124
CCCN(CCC)C(=O)Cn1ncn2c(cc3ccccc32)c1=O	0.518
Cc1[nH][nH]c(=O)c1C(c1cccc(Cl)c1)C(C#N)C#N (configuration not stated)	-0.349
O=C(CSc1nc2ncccc2o1)NCc1ccco1	0.0485
O=S1(=O)CCC(S(=O)(=O)NC2CCCC2)C1 (configuration not stated)	-1.02
C/C(=N/NC(=O)Cc1cc(=O)[nH][nH]1)c1ccc(Cl)cc1	-0.559
CCc1cccc2c(C=C(C#N)C#N)cn(CC(=O)NC3CCCC3)c12	0.0985
Cc1cc(N2CCOCC2)nc2ccc(NC(=O)CCC(=O)NC3CCCCC3)cc12	0.0965
N#CCn1cc(C(=O)C(F)(F)F)c2ccccc21	0.359
Cc1nnc(NC2CC2)c2c1nnn2Cc1ccc(F)cc1	0.653
Cc1sc(-c2cccs2)nc1O	-0.538
Cc1cccc2cnn(CC(=O)N3CCc4ccccc4C3)c12	0.198
Cc1ccc(NC(=O)CSC2=NC(=O)CC(=O)N2)cc1	-0.876
O=C1CCCC2=C1C(c1ccccn1)Nc1ccc3ncccc3c12 (configuration not stated)	-0.381
Cc1ccc(C(=O)NC(C(=O)O)c2ccccc2)cc1 (configuration not stated)	0.558
O=S1(=O)CCC(S(=O)(=O)N2CCCC2)C1 (configuration not stated)	-0.472
CC(C)(C)C(=O)N(Cc1ccccc1)c1ccccn1	0.774
O=C(O)c1ccc(Sc2ccccc2C(=O)O)c(C(=O)O)c1	0.129
COC(=O)c1ccccc1NC(=O)C(F)(F)F	-0.55
O=C1C2C3C=CC(C3)C2C(=O)N1C1CC2CCC1C2 (configuration not stated)	-0.407
CCNC(=S)N1CCN(CCN=CC2=C(O)CC(C)(C)CC2=O)CC1	0.296
Cc1sc2nc(C)n(NC(N)=O)c(=O)c2c1C	0.328
O=C1Nc2ccccc2N(c2ccccc2)N1	-3.48 (active)
CN(C)C(=O)CN1CCC(N2CCCCC2)CC1	-0.624
O=C(CNc1ccc(C(=O)O)cc1)NCc1ccc2c(c1)OCO2	0.298

SMILES	z-score
CN(C)CCC(O)c1cc(Cl)sc1Cl (configuration not stated)	0.472
COc1ccc(CNC(=O)NC2CCN(S(=O)(=O)c3ccc(OC)cc3)CC2)cc1	0.0685
COc1ccc(Cn2ccc3nc4ccn(Cc5ccc(OC)cc5)c(=O)c4cc3c2=O)cc1	0.327
Cn1ncc(Br)c1-c1cccc(NC(=O)COCC(=O)O)c1	-1.14
N#CC1=C(SCC(N)=O)NC2=C(C(=O)CCC2)C1c1ccco1 (configuration not stated)	0.283
CCN(CC)S(=O)(=O)c1ccc2c(c1)CC(C)N2C(=O)C1CC1 (configuration not stated)	1.02
COc1ccc(C2C3=C(CCCC3=O)N(CC(=O)O)C3=C2C(=O)CCC3)cc1	1.54
O=C1C=CC(=O)N1Nc1ccccc1	0.669
CCCCC(C)C(N)=O (configuration not stated)	-0.323
Cc1ccc(C(CC(=O)O)c2ccccc2)c(O)c1 (configuration not stated)	0.53
Cc1nc(CC(=O)Nc2cccc(Cl)c2)cs1	-0.419
CC(=O)Oc1cc(-c2ccccc2)nn1C	0.038
Cc1cc(C)nc(-n2nc(C)c3c2N(C)C(=O)CC3c2ccccc2Cl)n1 (configuration not stated)	0.097
Cc1ccc(-n2nc(C)c(C(=O)O)n2)cc1	-0.785
Cc1ccc(-c2nc3scc(CCNC(=O)Cc4ccccc4)n3n2)cc1	-0.82
Cc1cc(OCCN2CCOCC2)nc(N2CCOCC2)n1	0.348
Cc1ccc(C(=O)N2CCCN(C)CC2)o1	-1.2
N#Cc1c(F)cccc1NC(=O)CN1CCCCC1	-0.136
O=C1CCCc2nc3nc(-c4ccncc4)nn3cc21	-0.949
Nc1c2c3c(sc2nc(=O)n1Cc1ccco1)CCC3	0.229
O=C1CCC(=O)N1C(c1ccccc1)c1ccccc1	-0.605
Cc1ccc2c(c1)-c1onc(C(=O)N3CCCCC3)c1CO2	-1.74
CCCCCn1c(=O)[nH]c2cc(C(=O)Nc3cc(OC)c(OC)c(OC)c3)ccc2c1=O	-0.668
COc1ccc2oc(=O)cc(-c3cc4ccccc4o3)c2c1	-0.251
Cc1cccc(-n2nc(C)c3c(C)cc(=O)oc32)c1	0.165
O=c1[nH]cc(S(=O)(=O)N2CCc3ccccc32)c(=O)[nH]1	-0.177

SMILES	z-score
O=C(O)COc1ccc(CN2CCCC2)cc1	0.199
Cc1ccccc1NC(=O)N1CC(C)CC(C)C1 (configuration not stated)	-0.339
CC(=O)N1c2ccccc2NC(=O)C1CC(=O)Nc1cccc(C)c1 (configuration not stated)	2.28
Cc1ccc2c(n1)sc1c(=O)n(-c3ccccc3)nnc12	0.192
Nc1nonc1-n1nnc(C(=O)N=Nc2c(O)[nH]c3ccc(Br)cc23)c1-c1ccccc1	0.712
CCOC(=O)c1cc(-c2ccc(C)cc2)n(CCC(=O)Nc2nccs2)c1C	0.181
Cc1cc(NCc2cccnc2)no1	-0.669
CCN1C(=Nc2ccc(O)cc2)SC/C1=C\C(=O)OC	2.25
O=C1OC(c2ccco2)=N/C1=C1/C=C(c2cccs2)Oc2ccccc21	-0.0915
O=C(O)/C=C\C(=O)NCc1ccc2c(c1)OCO2	0.273
CCN(CC)C(=O)Cc1c(C(=O)O)[nH]c2ccc(Cl)cc12	0.22
Cc1ccc(S(=O)(=O)Nc2cccc(C(=O)N3CCCCC3)c2)cc1	1.2
NNC(=O)Cc1csc(CC(N)=O)n1	-1.71
CCOC(=O)c1ccc2c(c1)sc1nc(-c3cccc(OC)c3)cn12	-1.21
CCN(CC)S(=O)(=O)c1c(C)nn(S(=O)(=O)c2ccccc2)c1C	1.21
O=C(Cc1ccccc1)n1nc(-c2ccco2)nc1NCc1ccccc1	0.165
O=C(NC1CCCC1)c1[nH]nc2c1CCc1ccccc1-2	0.227
NCc1cc(C2CC2)n[nH]1	-0.734
O=C(c1cnc2sc(N3CCCCC3)nn2c1=O)N1CCCC1	-0.108
O=C(Nc1ccc(Cl)cc1)Nc1cc(C(=O)NCC2CCCO2)ccc1N1CC2CC(C1)c1cccc(=O)n1C2 (configuration not stated)	0.571
CCc1ccc(C(c2c(C)[nH][nH]c2=O)C(C#N)C#N)cc1 (configuration not stated)	0.261
Cc1cccc(-c2cc(C(=O)N3CCN(C(=O)c4ccco4)CC3)c3ccc(Cl)c(C)c3n2)c1	0.0795
Cc1ccc(C2=Nc3ccccc3N(CC(=O)Nc3ccc4c(c3)OCO4)C(=O)C2)cc1	-1.02
Cc1cc(N2CC(C)CC(C)C2)nc2ccc(NC(=O)CCC(=O)NCc3ccco3)cc12 (configuration not stated)	-1.27
COc1cccc(NS(=O)(=O)c2ccc3[nH]cc(C(=O)N4CCCCC4C)c(=O)c3c2)c1 (configuration not stated)	0.613
CCCc1cc(=O)[nH]c2c1c(C)nn2-c1cccc(F)c1	1.12

SMILES	z-score
O=C(O)CN1CC(=O)Nc2ccccc21	0.771
CN1C(C)(C)CC(NC(=O)Nc2ccc(F)cc2)CC1(C)C	0.033
Cc1cc2c(cc1S(=O)(=O)CCC(=O)N1CCCC1)OCC(=O)N2	-1.11
CCc1ccc(N2COc3ccc4c(CC)cc(=O)oc4c3C2)cc1	0.115
O=C(NCc1ccncc1)C1CCN(C(=O)c2cccc(Cl)c2)CC1	0.832
Cc1cccc(C)c1N1CCN(S(=O)(=O)N2CCCCC2)CC1	-1.66
COc1ccc(CCN(C)C2CCNCC2)cc1OC	-0.052
S=C(NCc1ccco1)Nc1nn(Cc2ccc(Cl)cc2Cl)cc1Cl	1.51
CC(Sc1nnc(COc2ccccc2)n1-c1ccccc1)C(=O)O (configuration not stated)	0.582
S=c1[nH]nc(NCCc2ccccc2)s1	0.44
COc1ccc(C(=O)Nc2ccccc2C(=O)NCc2ccco2)cc1	0.333
CCOC(=O)c1c(NC(=S)N2CCN(C(=O)c3ccco3)CC2)sc2c1CCCCCC2	0.494
CC1=CC(C)C2(COC(CN3CCCCC3)OC2)C(C)C1 (configuration not stated)	-0.0595
COc1cccc(/C=C2/Sc3ccc(C(=O)NCc4ccco4)cc3NC2=O)c1	-0.179
CCNC(=O)CC1C(=O)N(c2ccc(OC)cc2)C(=O)N1CCOC (configuration not stated)	-0.571
CCCCSC1=NC(=O)CC(=O)N1	-1.46
CCCCn1cc(/C=N/NC(=O)c2cc3cc(OC)ccc3n2C)c2ccccc21	-0.47
CCOC(=O)C1=NNC2C(=O)N(c3cc(Cl)ccc3OC)C(=O)C12 (configuration not stated)	-0.513
COc1cccc(NC(=O)c2nn(C)c3c2COc2ccccc2-3)c1	-1.79
CCc1ccc(NS(=O)(=O)c2cnn(CC)c2)cc1	-1.21
Cc1ccccc1-c1n[nH]n2c1nc(=O)c1cc(Cl)ccc12	0.639
CN1C(=O)CC(N2CCN(C/C=C/c3ccccc3)CC2)C1=O (configuration not stated)	0.0475
CCn1cc(S(=O)(=O)Nc2cc(C)on2)cn1	-2.19 (active)
CCOC(=O)C(N)Cc1c[nH]c2ccccc12 (configuration not stated)	0.0765

Reference: PubChem BioAssay AID720717 (ICCB-Longwood Screening Facility, Harvard Medical School, 2013)
